Results published in ChEMBL document CHEMBL1126124, “3-Phenyl-4-hydroxyquinolin-2(1H)-ones: potent and selective antagonists at the strychnine-insensitive glycine site on the N-methyl-D-aspartate receptor complex” (J Med Chem, 1992).
pIC50, pKi: −log10 of the molar value.

Legend:
Glutamate NMDA receptor [1] = assay: Ability to displace strychnine-insensitive [3H]glycine binding to N-methyl-D-aspartate glutamate receptor of rat cortical membranes.
In short: (§1)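 Rat cortical membranes were prepared by a freeze/thaw Triton extraction. Incubation used [³H]glycine with 25 μg membrane fragments on ice for 1 h, ended by rapid filtration through GF/B filters. Nonspecific binding was defined with 100 μM D-serine.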

Glutamate NMDA receptor [2] = assay: Inhibition of [3H]MK-801 binding to a N-methyl-D-aspartate glutamate receptor in glycine-sensitive rat cortical membranes.; format: cell membranes, Membrane
In short: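 Well-washed rat cortical membranes were given an added freeze/thaw step. [³H]MK-801 (2.5 nM) binding was run with 1 μM glutamate and 0.2 μM glycine for 2 h at 27 °C, then stopped by filtration. Nonspecific binding was defined with 0.5 μM MK-801. Values are IC50.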

[3] = molecular target: T1, Glutamate receptor ionotropic, NMDA 1 (Rattus norvegicus, UniProt P35439); assay: Ability to displace strychnine-insensitive [3H]glycine binding to rat cortical membranes.; in short: as §1
[4] = molecular target: T1, Glutamate receptor ionotropic, NMDA 1; assay: Inhibition of [3H]-MK-801 binding to a N-methyl-D-aspartic acid(NMDA) receptor in glycine-sensitive rat cortical membranes.; format: cell membranes, Membrane

Row | Compound | pKi (Glutamate NMDA receptor [1]) | pIC50 (Glutamate NMDA receptor [2]) | pKi [3] | pIC50 [4]
1 | Oc1nc2cc(Cl)cc(Cl)c2c(O)c1-c1ccccc1 | 7.24 | 6.66 | – | –
2 | Oc1ccc(-c2c(O)nc3cc(Cl)cc(Cl)c3c2O)cc1 | 7.89 | 6.96 | – | –
3 | Nc1ccc(-c2c(O)nc3cc(Cl)cc(Cl)c3c2O)cc1 | – | – | 7.74 | 6.68
4 | O=c1[nH]c2cc(Cl)cc(Cl)c2c(O)c1-c1ccc([N+](=O)[O-])cc1 | – | – | 6.07 | –
5 | O=c1[nH]c2ccccc2c(O)c1-c1ccccc1 | – | – | – | 5.14
6 | COc1ccc(-c2c(O)nc3cc(Cl)cc(Cl)c3c2O)cc1 | 7.17 | 5.91 | – | –
7 | Cc1ccc(-c2c(O)nc3cc(Cl)cc(Cl)c3c2O)cc1 | – | – | 6.52 | 6.26
8 | O=C(O)c1cc(O)c2c(Cl)cc(Cl)cc2n1 | – | – | 7.40 | 6.07
